Measurements published in ChEMBL document CHEMBL1123247, “Nucleoside conjugates. 7. Synthesis and antitumor activity of 1-beta-D-arabinofuranosylcytosine conjugates of ether lipids” (J Med Chem, 1986).

Key:
[1] = tested on: L1210; assay: Antitumor activity was determined against the ip implanted L1210 leukemia in mice by percent median survival rate (treated/control) at 400 mg/kg (treatment of 1qd schedule) dosage; 25.0/7.0; assay type: functional, Mus musculus; conditions: route intraperitoneal
How it was run: (§1)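 DBA/2J mice, 23-28 g, in groups of 6, were inoculated ip with 1×10^6 L1210 cells on day 0. Dosing was ip starting 24 h later on the stated daily schedules. Conjugates were given as sonicated solutions and reference prodrugs as suspensions in 0.9% NaCl with 0.5% Tween-80. Mice were observed daily until death or 45 days. Median survival T/C was calculated from survivors per NCI protocols.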

[2] = tested on: L1210; assay: Antitumor activity was determined against the ip implanted L1210 leukemia in mice by change in […] at 100 mg/kg (treatment of 1-5qd schedule) dosage; assay type: functional, Mus musculus; conditions: route intraperitoneal
How it was run: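 DBA/2J mice, 6 per group (wt 23-28 g), inoculated ip with 1×10^6 L1210 cells on day 0. Treatment was given ip in 0.9% NaCl with 0.5% Tween-80, starting 24 h later. Weight change was taken on day 8. Mice were observed daily until death or 45 days. Median survival T/C and %ILS = (T/C − 1) × 100 came from survivors per NCI protocols, and 45-day survivors were counted.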

[3] = tested on: P388; assay: Antitumor activity was determined against the ip implanted P388 leukemia in mice by percent median survival rate (treated/control) at 500 mg/kg (treatment of 1qd schedule) dosage; >45.0/11.0; assay type: functional, Mus musculus; conditions: route intraperitoneal
[4] = tested on: P388; assay: Antitumor activity was determined against the ip implanted P388 leukemia in mice by percent median survival rate (treated/control) at 67 mg/kg (treatment of 1,5,9qd schedule) dosage; 25.5/11.0; assay type: functional, Mus musculus; conditions: route intraperitoneal
[5] = tested on: P388; assay: Antitumor activity was determined against the ip implanted P388 leukemia in mice by range in survival days at 500 mg/kg (treatment of 1qd schedule) dosage; Range is 23->45; assay type: functional, Mus musculus; conditions: route intraperitoneal
[6] = tested on: P388; assay: Antitumor activity was determined against the ip implanted P388 leukemia in mice by percent increase in life span at 67 mg/kg (treatment of 1,5,9qd schedule) dosage; assay type: functional, Mus musculus; conditions: route intraperitoneal
[7] = tested on: L1210; assay: Antitumor activity was determined against the ip implanted L1210 leukemia in mice by percent median survival rate (treated/control) at 40 mg/kg (treatment of 1-5qd schedule) dosage; 30.0/8.0; assay type: functional, Mus musculus; conditions: route intraperitoneal; how it was run: as §1
[8] = tested on: P388; assay: Antitumor activity was determined against the ip implanted P388 leukemia in mice by range in survival days at 133 mg/kg (treatment of 1,5,9qd schedule) dosage; Range is 31->45; assay type: functional, Mus musculus; conditions: route intraperitoneal
[9] = tested on: L1210; assay: Antitumor activity was determined against the ic implanted L1210 lymphoid leukemia in mice by median survival time at 133 mg/kg (1,5,9qd treatment schedule) dosage; 20.0/8.0
[10] = tested on: L1210; assay: Antitumor activity was determined against the ic implanted L1210 lymphoid leukemia in mice by range in survival days at 167 mg/kg (treatment of 1, 5, 9qd schedule) dosage; Range is 14-22; assay type: functional, Mus musculus
[11] = tested on: L1210; assay: Antitumor activity was determined against the ip implanted L1210 leukemia in mice by 45-day survivors in mice at 80 mg/kg (treatment of 1-5qd schedule) dosage; assay type: functional, Mus musculus; conditions: route intraperitoneal
How it was run: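 DBA/2J mice in groups of 6 (wt 23-28 g) were inoculated ip with 1×10^6 L1210 cells on day 0. Dosing was ip from 24 h, in 0.9% NaCl with 0.5% Tween-80 (conjugates sonicated), across a range of doses. Mice were observed daily until death or 45 days. Median T/C was computed from survivors per NCI protocols, and ILS = (T/C − 1)×100.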

[12] = tested on: P388; assay: Antitumor activity against ip implanted P388 leukemia in mice expressed as active dose range (1 qd treatment schedule) required to produce increase in life span by >25% was determined; Range is 300-500; assay type: functional, Mus musculus
How it was run: (§2)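 P388 leukemia: 1 × 10^6 cells were given ip on day 0 to DBA/2J mice, groups of 6 (23-33 g). Treatment was ip from 24 h after inoculation, vehicle 0.9% NaCl with 0.5% Tween-80. Mice were observed daily until death or 45 days. Median survival T/C was calculated from survivors per NCI protocols, and ILS = (T/C − 1) × 100. Active range means doses giving ILS ≥25%; optimal dose means greatest ILS.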

[13] = tested on: P388; assay: Antitumor activity was determined against the ip implanted P388 leukemia in mice by 45-day survivors in mice at 300 mg/kg (treatment of 1qd schedule) dosage; conditions: route intraperitoneal
[14] = tested on: L1210; assay: Antitumor activity was determined against the ic implanted L1210 lymphoid leukemia in mice by median survival time at 100 mg/kg (treatment of 1-5qd schedule) dosage; 22.0/7.0
[15] = tested on: AMML; assay: Compound was tested for the inhibition of AMML (acute myelomonocytic leukemia); assay type: functional, cell-based; conditions: Homo sapiens
How it was run: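 Human leukemia and solid tumor cells in culture were exposed to compound for 48 h. Viability was scored by trypan blue dye exclusion. IC50 (50% inhibition) was estimated from response curves of three separate experiments.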

[16] = tested on: L1210; assay: Antitumor activity was determined against the ip implanted L1210 leukemia in mice by range in survival days at 200 mg/kg (treatment of 1-5qd schedule) dosage; Range is 15-17; assay type: functional, Mus musculus; conditions: route intraperitoneal; how it was run: as §1
[17] = tested on: L1210; assay: Antitumor activity was determined against the ip implanted L1210 leukemia in mice by range in survival days at 400 mg/kg (treatment of 1qd schedule) dosage; Range is 9-11; assay type: functional, Mus musculus; conditions: route intraperitoneal; how it was run: as §1
[18] = tested on: L1210; assay: Antitumor activity was determined against the ic implanted L1210 lymphoid leukemia in mice by change in […] at 300 mg/kg (treatment of 1-5qd schedule) dosage; assay type: functional, Mus musculus
How it was run: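 DBA/2J mice, 6 per group (wt 26-32 g), inoculated ic with 1×10^5 L1210 cells on day 0. Dosing ip began 24 h after inoculation, with a sonicated solution or suspension in 0.9% NaCl containing 0.5% Tween-80, given over a range of doses. Animals were followed daily until death. Body weight change, median survival T/C, and %ILS = (T/C − 1) × 100 were computed from survivors per NCI protocols.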

[19] = tested on: L1210; assay: Antitumor activity against ic implanted L1210 lymphoid leukemia in mice expressed as active dose range (1-9qd treatment schedule) required to produce increase in life span by >25% was determined; Range is 100-300; assay type: functional, Mus musculus
How it was run: (§3)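 DBA/2J mice, groups of 6 (26-32 g), got 1 × 10^5 L1210 cells ic on day 0. Dosing was ip starting 24 h later, as a sonicated solution or suspension in 0.9% NaCl with 0.5% Tween-80, over a wide dose range. Mice were followed daily until death. Median survival T/C was taken from survivors per NCI protocols, and ILS = (T/C − 1) × 100. Active range means doses giving ILS ≥25%; optimal dose means greatest ILS.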

[20] = tested on: L1210; assay: Antitumor activity was determined against the ic implanted L1210 lymphoid leukemia in mice by percent increase in life span at 300 mg/kg (treatment of 1-5qd schedule) dosage; assay type: functional, Mus musculus; how it was run: as §3
[21] = tested on: P388; assay: Antitumor activity against ip implanted P388 leukemia in mice expressed as active dose range (1-5qd treatment schedule) required to produce increase in life span by >25% was determined; Range is 20-200; assay type: functional, Mus musculus; how it was run: as §2

## CCCCCCCCCCCCCCCCCCOCC(COP(=O)(O)OP(=O)(O)OC[C@H]1O[C@@H](n2ccc(N)nc2=O)[C@@H](O)[C@@H]1O)OC(=O)CCCCCCCCCCCCCCC (mixture of isomers)
[1]
  T/C: 25%
[2]
  Weight change: -0.95 g mouse-1
[3]
  T/C: >45%
[4]
  T/C: 25.5%
[5]
  Range: 23
[6]
  ILS: 132

## CCCCCCCCCCCCCCCC(=O)OC[C@H](COP(=O)(O)OP(=O)(O)OC[C@H]1O[C@@H](n2ccc(N)nc2=O)[C@@H](O)[C@@H]1O)OC(=O)CCCCCCCCCCCCCCC
[7]
  median survival time: 30 days
[8]
  Range: 31
[9]
  median survival time: 20 days

## CCCCCCCCCCCCCCCCOCC(COP(=O)(O)OP(=O)(O)OC[C@H]1O[C@@H](n2ccc(N)nc2=O)[C@@H](O)[C@@H]1O)OC(=O)CCCCCCCCCCCCCCC (mixture of isomers)
[10]
  Range: 14
[11]
  Survivors: 0
[12]
  Active dose range: 300 mg/kg/day
[13]
  Survivors: 6
[14]
  median survival time: 22 days

## Nc1ccn([C@@H]2O[C@H](CO)[C@@H](O)[C@@H]2O)c(=O)n1 [CYTARABINE]
[15]
  IC50: 2300 nM
[16]
  Range: 15
[17]
  Range: 9
[18]
  Weight change: -6.1
[19]
  Active dose range: 100 mg/kg/day
[20]
  ILS: 129
[21]
  Active dose range: 20 mg/kg/day
